How the values were obtained:
Assay type in all cases: functional
DU-145 = experiment: Antiproliferative activity against human DU145 cells assessed as reduction in cell growth incubated for 96 hrs by propidium iodide based 2D monolayer assay; details: DU-145, 96 h
Outline: (§1)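 After 24 h recovery, compound in medium or medium alone (control wells) was added at 10 half-log concentrations from 0.0032 to 100 µM, in triplicate, with at most 0.3% DMSO. After 96 h, wells were PBS-washed, stained with 7 µg/ml PI and 0.1% Triton X-100, and fluorescence read at 530/620 nm. IC50 came from a 4-parameter fit, geometric mean.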

CWR22R = experiment: Antiproliferative activity against human 22Rv1 cells assessed as reduction in cell growth incubated for 96 hrs by propidium iodide based 2D monolayer assay; details: 22Rv1, 96 h; outline: as §1
LNCaP = experiment: Antiproliferative activity against human LNCAP cells assessed as reduction in cell growth incubated for 96 hrs by propidium iodide based 2D monolayer assay; outline: as §1
VCaP = experiment: Antiproliferative activity against human VCaP cells assessed as reduction in cell growth incubated for 96 hrs by propidium iodide based 2D monolayer assay
Outline: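 VCaP cells in RPMI 1640 with 10% FCS at 37 °C, 5% CO2, seeded 4,000–20,000 cells/well and left 24 h before dosing. Compounds from DMSO stocks were diluted in half-log steps in medium, 10 concentrations 0.0032–100 μM, triplicate wells, max 0.3% DMSO. After 96 h, cells were washed, stained with 7 μg/ml propidium iodide plus 0.1% Triton X-100 for 1–2 h at room temperature, and fluorescence read at ex 530/em 620 nm.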

Row | SMILES | IC50 (DU-145) [µM] | IC50 (CWR22R) [µM] | IC50 (LNCaP) [µM] | IC50 (VCaP) [µM]
1 | CC(O)(CSc1ccccc1C(F)(F)F)C(=O)Nc1ccc(S(F)(F)(F)(F)F)cc1 (racemic) | 15.8 | 13.2 | 12.3 | 21
2 | CC(O)(CSc1cc(C(F)(F)F)cc(C(F)(F)F)c1)C(=O)Nc1cccc(S(F)(F)(F)(F)F)c1 (stereo not given) | 9.4 | 4.4 | 4.8 | 4
3 | CC(O)(CS(=O)(=O)c1ccc(C(F)(F)F)cc1)C(=O)Nc1ccc(S(F)(F)(F)(F)F)cc1 (racemic) | 29.3 | 28.9 | 20.7 | 27.7
4 | CNC(=O)c1ccc(N2C(=S)N(c3cccc(S(F)(F)(F)(F)F)c3)C(=O)C2(C)C)cc1F | 51.1 | 37.3 | 25.1 | 55.8
5 | CC(O)(CS(=O)(=O)c1ccc(F)cc1)C(=O)Nc1cccc(S(F)(F)(F)(F)F)c1 (racemic) | 48.8 | 38.9 | 32.6 | 37.9
6 | CC(O)(CS(=O)(=O)c1ccc(F)cc1)C(=O)Nc1ccc(S(F)(F)(F)(F)F)cc1 (racemic) | 27.7 | 20.6 | 18.2 | 34.2
7 | CC(O)(CSc1cccc(S(F)(F)(F)(F)F)c1)C(=O)Nc1ccc(C#N)c(C(F)(F)F)c1 (racemic) | 32.7 | 20.4 | 14.5 | 31.7
8 | CC(O)(COc1ccc(S(F)(F)(F)(F)F)cc1)C(=O)Nc1ccc([N+](=O)[O-])c(C(F)(F)F)c1 (racemic) | 21.2 | 14.1 | 100 | 100
9 | CC(O)(CSc1ccc(S(F)(F)(F)(F)F)cc1)C(=O)Nc1ccc(C#N)c(C(F)(F)F)c1 (racemic) | 27.9 | 18.1 | 16.9 | 30.2
10 | CC(O)(CSc1ccc(F)cc1)C(=O)Nc1cccc(S(F)(F)(F)(F)F)c1 (racemic) | 38.5 | 30.2 | 26.9 | 21.9
11 | CC(O)(CSc1cccc(S(F)(F)(F)(F)F)c1)C(=O)Nc1ccc(C#N)cc1C(F)(F)F (racemic) | 37.4 | 21.6 | 17.6 | 30.8
12 | CC(O)(CS(=O)(=O)c1cccc(C(F)(F)F)c1)C(=O)Nc1ccc(S(F)(F)(F)(F)F)cc1 (racemic) | 31.9 | 23.8 | 21 | 32
13 | CC(O)(CSc1ccc(OC(F)(F)F)cc1)C(=O)Nc1cccc(S(F)(F)(F)(F)F)c1 (racemic) | 24.7 | 17 | 10.3 | 28.5
14 | CC(O)(COc1cccc(OC(F)(F)F)c1)C(=O)Nc1cccc(S(F)(F)(F)(F)F)c1 (racemic) | 30.1 | 18.8 | 15.2 | 28.6
15 | CC(O)(CSc1ccc(S(F)(F)(F)(F)F)cc1)C(=O)Nc1ccc([N+](=O)[O-])cc1C(F)(F)F (racemic) | 14.5 | 13.1 | 10.3 | 26.3
16 | CC(O)(CSc1cccc(S(F)(F)(F)(F)F)c1)C(=O)Nc1ccc(S(F)(F)(F)(F)F)cc1 (racemic) | 17.3 | 17.7 | 25 | 28.2
17 | CC(O)(CSc1cccc(S(F)(F)(F)(F)F)c1)C(=O)Nc1ccc([N+](=O)[O-])cc1C(F)(F)F (racemic) | 18.9 | 17.5 | 12.7 | 28.8
18 | CC(O)(CS(=O)(=O)c1ccc(OC(F)(F)F)cc1)C(=O)Nc1cccc(S(F)(F)(F)(F)F)c1 (racemic) | 35.6 | 31.2 | 10.7 | 15.1
19 | CC(O)(CSc1ccccc1C(F)(F)F)C(=O)Nc1cccc(S(F)(F)(F)(F)F)c1 (racemic) | 15.8 | 13.2 | 12.3 | 21
20 | CC(O)(CS(=O)(=O)c1cccc(C(F)(F)F)c1)C(=O)Nc1cccc(S(F)(F)(F)(F)F)c1 (racemic) | 37.3 | 24.6 | 21.8 | 35.5
